In brackets after ≈: the same amount, converted by molar mass.
Key:
[1] = test system: Mycobacterium tuberculosis; test: Antibacterial activity against Mycobacterium tuberculosis isolate FJ05349 […] by agar dilution method; format: functional
Morganella morganii = test: Antibacterial activity against Morganella morganii ATCC 25830 after 18 hrs by agar dilution method; format: functional; conditions: ATCC 25830, 18 h
Klebsiella pneumoniae [2] = test: Antibacterial activity against extended-spectrum beta-lactamase-positive Klebsiella pneumoniae ATCC 700603 after 18 hrs by agar dilution method; format: functional; conditions: Klebsiella pneumoniae, 700603, 18 h
Enterococcus faecalis [3] = test: Antibacterial activity against vancomycin-resistant Enterococcus faecalis 09-9 after 18 hrs by agar dilution method; format: functional; conditions: 09-9, 18 h
Klebsiella pneumoniae [4] = test: Antibacterial activity against extended-spectrum beta-lactamase-negative Klebsiella pneumoniae 7 after 18 hrs by agar dilution method; format: functional; conditions: Klebsiella pneumoniae, 7, 18 h
Candida albicans = test: Antifungal activity against Candida albicans ATCC 10231 after 18 hrs by agar dilution method; format: functional; conditions: ATCC 10231, 18 h
Klebsiella pneumoniae [5] = test: Antibacterial activity against extended-spectrum beta-lactamase-positive Klebsiella pneumoniae 12-8 after 18 hrs by agar dilution method; format: functional; conditions: 12-8, 18 h
[6] = test system: Mycobacterium tuberculosis; test: Antibacterial activity against Mycobacterium tuberculosis isolate FJ05060 […] by agar dilution method; format: functional
Klebsiella aerogenes = test: Antibacterial activity against Enterobacter aerogenes ATCC 13048 after 18 hrs by agar dilution method; format: functional; conditions: ATCC 13048, 18 h
Providencia rettgeri = test: Antibacterial activity against Providencia rettgeri ATCC 31052 after 18 hrs by agar dilution method; format: functional; conditions: ATCC 31052, 18 h
Enterococcus faecium [7] = test: Antibacterial activity against vancomycin-resistant Enterococcus faecium 12-1 after 18 hrs by agar dilution method; format: functional; conditions: 12-1, 18 h
[8] = test system: Mycobacterium tuberculosis; test: Antibacterial activity against Mycobacterium tuberculosis H37Rv […] by agar dilution method; format: functional
Escherichia coli [9] = test: Antibacterial activity against extended-spectrum beta-lactamase-negative Escherichia coli ATCC 25922 after 18 hrs by agar dilution method; format: functional; conditions: ATCC 25922, 18 h
Escherichia coli [10] = test: Antibacterial activity against extended-spectrum beta-lactamase-negative Escherichia coli 12-14 after 18 hrs by agar dilution method; format: functional; conditions: 12-14, 18 h
Pseudomonas aeruginosa [11] = test: Antibacterial activity against Pseudomonas aeruginosa 12-16 after 18 hrs by agar dilution method; format: functional; conditions: 12-16, 18 h
Serratia marcescens = test: Antibacterial activity against Serratia marcescens ATCC 21074 after 18 hrs by agar dilution method; format: functional; conditions: ATCC 21074, 18 h
Proteus vulgaris = test: Antibacterial activity against Proteus vulgaris ATCC 29905 after 18 hrs by agar dilution method; format: functional; conditions: ATCC 29905, 18 h
Klebsiella pneumoniae [12] = test: Antibacterial activity against extended-spectrum beta-lactamase-negative Klebsiella pneumoniae 12-4 after 18 hrs by agar dilution method; format: functional; conditions: 12-4, 18 h
[13] = test system: Staphylococcus epidermidis; test: Antibacterial activity against methicillin-resistant Staphylococcus epidermidis 12-8 after 18 hrs by agar dilution method; format: functional; conditions: 12-8, 18 h
Citrobacter freundii = test: Antibacterial activity against Citrobacter freundii ATCC 43864 after 18 hrs by agar dilution method; format: functional; conditions: ATCC 43864, 18 h
Enterobacter cloacae = test: Antibacterial activity against Enterobacter cloacae ATCC 43560 after 18 hrs by agar dilution method; format: functional; conditions: ATCC 43560, 18 h
Klebsiella pneumoniae [14] = test: Antibacterial activity against NDM-1 positive Klebsiella pneumoniae ATCC BAA-2146 after 18 hrs by agar dilution method; format: functional; conditions: ATCC BAA-2146, 18 h
Enterococcus faecium [15] = test: Antibacterial activity against vancomycin-resistant Enterococcus faecium ATCC 700221 after 18 hrs by agar dilution method; format: functional; conditions: ATCC 700221, 18 h
Pseudomonas aeruginosa [16] = test: Antibacterial activity against Pseudomonas aeruginosa ATCC 27853 after 18 hrs by agar dilution method; format: functional; conditions: ATCC 27853, 18 h
Pseudomonas aeruginosa [17] = test: Antibacterial activity against Pseudomonas aeruginosa PAO1 after 18 hrs by agar dilution method; format: functional; conditions: PAO1, 18 h
Staphylococcus aureus [18] = test: Antibacterial activity against methicillin-resistant Staphylococcus aureus 12-33 after 18 hrs by agar dilution method; format: functional; conditions: 12-33, 18 h
Staphylococcus aureus [19] = test: Antibacterial activity against methicillin-resistant Staphylococcus aureus ATCC 33591 after 18 hrs by agar dilution method; format: functional; conditions: ATCC 33591, 18 h
Escherichia coli [20] = test: Antibacterial activity against extended-spectrum beta-lactamase-negative Escherichia coli 1515 after 18 hrs by agar dilution method; format: functional; conditions: Escherichia coli, 1515, 18 h
Escherichia coli [21] = test: Antibacterial activity against extended-spectrum beta-lactamase-positive Escherichia coli 12-15 after 18 hrs by agar dilution method; format: functional; conditions: 12-15, 18 h
[22] = test system: Stenotrophomonas maltophilia; test: Antibacterial activity against Stenotrophomonas maltophilia ATCC 13636 after 18 hrs by agar dilution method; format: functional; conditions: ATCC 13636, 18 h
Proteus mirabilis = test: Antibacterial activity against Proteus mirabilis 12-6 after 18 hrs by agar dilution method; format: functional; conditions: 12-6, 18 h
[23] = test system: Acinetobacter calcoaceticus; test: Antibacterial activity against Acinetobacter calcoaceticus ATCC 19606 after 18 hrs by agar dilution method; format: functional; conditions: ATCC 19606, 18 h
Enterococcus faecalis [24] = test: Antibacterial activity against vancomycin-resistant Enterococcus faecalis ATCC 51299 after 18 hrs by agar dilution method; format: functional; conditions: ATCC 51299, 18 h
HeLa = test: Cytotoxicity against human HeLa cells after 48 hrs by SRB assay; format: functional, cell-based
Procedure, shortened: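 HeLa human cervical carcinoma cells obtained from ATCC. Cytotoxicity was read by sulforhodamine B staining following an earlier published protocol, with doxorubicin hydrochloride as positive control. Values are reported as IC50.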

SMILES	MIC [1] [µg/mL]	MIC (Morganella morganii) [µg/mL]	MIC (Klebsiella pneumoniae [2]) [µg/mL]	MIC (Enterococcus faecalis [3]) [µg/mL]	MIC (Klebsiella pneumoniae [4]) [µg/mL]	MIC (Candida albicans) [µg/mL]	MIC (Klebsiella pneumoniae [5]) [µg/mL]	MIC [6] [µg/mL]	MIC (Klebsiella aerogenes) [µg/mL]	MIC (Providencia rettgeri) [µg/mL]	MIC (Enterococcus faecium [7]) [µg/mL]	MIC [8] [µg/mL]	MIC (Escherichia coli [9]) [µg/mL]	MIC (Escherichia coli [10]) [µg/mL]	MIC (Pseudomonas aeruginosa [11]) [µg/mL]	MIC (Serratia marcescens) [µg/mL]	MIC (Proteus vulgaris) [µg/mL]	MIC (Klebsiella pneumoniae [12]) [µg/mL]	MIC [13] [µg/mL]	MIC (Citrobacter freundii) [µg/mL]	further results
CNC(=N)NCCC/C=C/CCC[C@H](C)C[C@H](C)[C@H]1OC(=O)[C@H](C)[C@H](O)/C=C/[C@H](C)[C@H](O)C[C@H](O)[C@H](C)[C@@H](O)CC[C@H](C)[C@H](O)C[C@]2(O)O[C@H](C[C@@H](O)C[C@H](OC(=O)CC(=O)O)C[C@@H](O)[C@H](C)[C@H](O)/C=C/C=C/[C@@H]1C)C[C@H](O)[C@H]2O	4 to 16 (≈ 3.5 to 14 µM)	> 64	> 64	64 (≈ 56 µM)	> 64	8 to 32 (≈ 7 to 28 µM)	> 64	4 to 16 (≈ 3.5 to 14 µM)	> 64	> 64	64 (≈ 56 µM)	4 (≈ 3.5 µM)	> 64	> 64	> 64	> 64	> 64	> 64	4 to 32 (≈ 3.5 to 28 µM)	> 64	MIC (Enterobacter cloacae): > 64 µg/mL; MIC (Klebsiella pneumoniae [14]): > 64 µg/mL; MIC (Enterococcus faecium [15]): 64 µg/mL (≈ 56 µM); MIC (Pseudomonas aeruginosa [16]): > 64 µg/mL; MIC (Pseudomonas aeruginosa [17]): > 64 µg/mL; MIC (Staphylococcus aureus [18]): 4 to 32 µg/mL (≈ 3.5 to 28 µM); MIC (Staphylococcus aureus [19]): 4 to 32 µg/mL (≈ 3.5 to 28 µM); MIC (Escherichia coli [20]): > 64 µg/mL; MIC (Escherichia coli [21]): > 64 µg/mL; MIC [22]: > 64 µg/mL; MIC (Proteus mirabilis): > 64 µg/mL; MIC [23]: > 64 µg/mL; MIC (Enterococcus faecalis [24]): 64 µg/mL (≈ 56 µM); IC50 (HeLa): 3 to 9 µM
CNC(=N)NCCC/C=C/CCC[C@H](C)C[C@H](C)[C@H]1OC(=O)[C@H](C)[C@H](O)/C=C/[C@H](C)[C@H](O)C[C@H](O)[C@H](C)[C@@H](O)CC[C@H](C)[C@H](O)C[C@]2(O)O[C@H](C[C@@H](OC(=O)CC(=O)O)C[C@H](O)C[C@@H](O)[C@H](C)[C@H](O)/C=C/C=C/[C@@H]1C)C[C@H](O)[C@H]2O	4 to 16 (≈ 3.5 to 14 µM)	> 64	> 64	64 (≈ 56 µM)	> 64	8 to 32 (≈ 7 to 28 µM)	> 64	4 to 16 (≈ 3.5 to 14 µM)	> 64	> 64	64 (≈ 56 µM)	4 (≈ 3.5 µM)	> 64	> 64	> 64	> 64	> 64	> 64	4 to 32 (≈ 3.5 to 28 µM)	> 64	MIC (Enterobacter cloacae): > 64 µg/mL; MIC (Klebsiella pneumoniae [14]): > 64 µg/mL; MIC (Enterococcus faecium [15]): 64 µg/mL (≈ 56 µM); MIC (Pseudomonas aeruginosa [16]): > 64 µg/mL; MIC (Pseudomonas aeruginosa [17]): > 64 µg/mL; MIC (Staphylococcus aureus [18]): 4 to 32 µg/mL (≈ 3.5 to 28 µM); MIC (Staphylococcus aureus [19]): 4 to 32 µg/mL (≈ 3.5 to 28 µM); MIC (Escherichia coli [20]): > 64 µg/mL; MIC (Escherichia coli [21]): > 64 µg/mL; MIC [22]: > 64 µg/mL; MIC (Proteus mirabilis): > 64 µg/mL; MIC [23]: > 64 µg/mL; MIC (Enterococcus faecalis [24]): 64 µg/mL (≈ 56 µM); IC50 (HeLa): 3 to 9 µM

From ChEMBL document CHEMBL4130613, “Identification and Proposed Relative and Absolute Configurations of Niphimycins C-E from the Marine-Derived Streptomyces sp. IMB7-145 by Genomic Analysis” (J Nat Prod, 2018)
